The values that follow come from ChEMBL document CHEMBL3044834, “Novel protoporphyrinogen oxidase inhibitors: 3H-pyrazolo[3,4-d][1,2,3]triazin-4-one derivatives” (J Agric Food Chem, 2008).

What all share (format): functional
In assay [1] the test system is Brassica rapa subsp. oleifera. Nature of the assay: Herbicidal activity against Brassica rapa subsp. oleifera assessed as inhibition of fresh weed plant weight at 1500 g/ha using pre-emergence treatment protocol.
Assay [2] deals with Amaranthus retroflexus. In words: Herbicidal activity against Amaranthus retroflexus assessed as inhibition of fresh weed plant weight at 1500 g/ha using post-emergence treatment protocol. The essentials:
(§1)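 Test compounds made up as emulsions by dissolving in 100 µL N,N-dimethylformamide, then adding a little Tween 20 and water. For post-emergence, weed seedlings at one leaf and one stem were sprayed at the same rates as the pre-emergence test. Fresh weight was recorded 15 days after treatment and expressed as percent inhibition versus controls. All treatments were run in triplicate.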

Assay [3] has as its system Echinochloa crus-galli. In words: Herbicidal activity against Echinochloa crus-galli (barnyard grass) assessed as inhibition of fresh weed plant weight at 1500 g/ha using post-emergence treatment protocol. The method in brief:
as §1

Assay [4] has as its system Digitaria sanguinalis. In words: Herbicidal activity against Digitaria sanguinalis (hairy crabgrass) assessed as inhibition of fresh weed plant weight at 1500 g/ha using post-emergence treatment protocol. The method in brief: as §1
Assay [5] has as its system Digitaria sanguinalis. In words: Herbicidal activity against Digitaria sanguinalis (hairy crabgrass) assessed as inhibition of fresh weed plant weight at 1500 g/ha using pre-emergence treatment protocol.
Assay [6] concerns Brassica rapa subsp. oleifera. In words: Herbicidal activity against Brassica rapa subsp. oleifera assessed as inhibition of fresh weed plant weight at 1500 g/ha using post-emergence treatment protocol. The essentials: as §1
The test system of assay [7] is Amaranthus retroflexus. Nature of the assay: Herbicidal activity against Amaranthus retroflexus assessed as inhibition of fresh weed plant weight at 1500 g/ha using pre-emergence treatment protocol.
Assay [8] relates to Echinochloa crus-galli. In words: Herbicidal activity against Echinochloa crus-galli (barnyard grass) assessed as inhibition of fresh weed plant weight at 1500 g/ha using pre-emergence treatment protocol.

Consider `CCOc1cc(-n2nnc3c(cnn3C)c2=O)c(F)cc1Cl`, for which the inhibition at 1500 g/ha in assay [1] was determined as 29.8%; in the assay with Amaranthus retroflexus [2] it was 70.6%; in the assay with Echinochloa crus-galli [3] it was 20.2%; with Digitaria sanguinalis [4], 0%; in the assay on Digitaria sanguinalis [5], 0%; in assay [6], 21.5%. For the same compound, the inhibition at 1500 g/ha in the assay on Amaranthus retroflexus [7] is 0%; with Echinochloa crus-galli [8], 12.4%.

Regarding `CCCCOc1cc(-n2nnc3c(cnn3C)c2=O)c(F)cc1Cl`, the inhibition at 1500 g/ha in assay [1] was found to be 4.8%; in the assay on Amaranthus retroflexus [2] it was 16.6%; in the assay with Echinochloa crus-galli [3] it was 0%; with Digitaria sanguinalis [4], 0%; with Digitaria sanguinalis [5], 0%; in assay [6] it was 16.1%. Also, the inhibition at 1500 g/ha in the assay with Amaranthus retroflexus [7] and with Echinochloa crus-galli [8] was 0% throughout.

`CCCCCOc1cc(-n2nnc3c(cnn3C)c2=O)c(F)cc1Cl`: the inhibition at 1500 g/ha in assay [1] is 13.9%; in the assay with Amaranthus retroflexus [2] it was 23.2%; in the assay on Echinochloa crus-galli [3] it was 15.3%; in the assay with Digitaria sanguinalis [4] it was 0%; in the assay on Digitaria sanguinalis [5], 0%; in assay [6], 6.1%. For the same compound, the inhibition at 1500 g/ha in the assay on Amaranthus retroflexus [7] was 0%; in the assay with Echinochloa crus-galli [8] it was 1.1%.

On to `Cn1ncc2c(=O)n(-c3cc(OC/C=C/Cl)c(Cl)cc3F)nnc21`, for which the inhibition at 1500 g/ha in assay [1] was determined as 0%; in the assay with Amaranthus retroflexus [2] it was 14%; with Echinochloa crus-galli [3], 11.1%; with Digitaria sanguinalis [4], 0%; in the assay with Digitaria sanguinalis [5] it was 1.4%; in assay [6] it was 2.9%. Further, the inhibition at 1500 g/ha with Amaranthus retroflexus [7] is 0%; in the assay on Echinochloa crus-galli [8] it was 9.7%.

Regarding `C=C(Cl)COc1cc(-n2nnc3c(cnn3C)c2=O)c(F)cc1Cl`, the inhibition at 1500 g/ha in assay [1] amounted to 0%; in the assay on Amaranthus retroflexus [2], 54.1%; in the assay on Echinochloa crus-galli [3] it was 31.1%; with Digitaria sanguinalis [4], 0%; with Digitaria sanguinalis [5] it was 0%; in assay [6], 0%. For the same compound, the inhibition at 1500 g/ha in the assay with Amaranthus retroflexus [7] was 11%; with Echinochloa crus-galli [8] it was 15.9%.

Turning to `Cn1ncc2c(=O)n(-c3cc(OCC#N)c(Cl)cc3F)nnc21`, the inhibition at 1500 g/ha in assay [1] was 0%; with Amaranthus retroflexus [2] it was 100%; in the assay on Echinochloa crus-galli [3], 32.6%; in the assay with Digitaria sanguinalis [4] it was 0%; in the assay with Digitaria sanguinalis [5], 2.3%; in assay [6], 31.3%. The inhibition at 1500 g/ha in the assay on Amaranthus retroflexus [7] amounted to 40.5%; with Echinochloa crus-galli [8] it was 17.5%.

For `COCCOCOc1cc(-n2nnc3c(cnn3C)c2=O)c(F)cc1Cl`, the inhibition at 1500 g/ha in assay [1] came out at 0%; with Amaranthus retroflexus [2], 74.9%; in the assay with Echinochloa crus-galli [3], 43.6%; in the assay on Digitaria sanguinalis [4] it was 0%; with Digitaria sanguinalis [5] it was 2.3%; in assay [6], 28%. The inhibition at 1500 g/ha in the assay on Amaranthus retroflexus [7] came to 51.8%; in the assay with Echinochloa crus-galli [8], 5.6%.

As to `C#CCOc1cc(-n2nnc3c(cnn3C)c2=O)c(F)cc1Cl`, the inhibition at 1500 g/ha in assay [1] is 12.7%; in the assay with Amaranthus retroflexus [2] it was 0%; with Echinochloa crus-galli [3], 20.8%; in the assay with Digitaria sanguinalis [4] it was 19.6%; with Digitaria sanguinalis [5], 0%; in assay [6] it was 9.2%. Further, the inhibition at 1500 g/ha in the assay on Amaranthus retroflexus [7] and in the assay with Echinochloa crus-galli [8] was 0% in each case.

`C=CCOc1cc(-n2nnc3c(cnn3C)c2=O)c(F)cc1Cl`: the inhibition at 1500 g/ha is 7.4% in assay [1]; 0% in the assay on Amaranthus retroflexus [2]; 28% in the assay with Echinochloa crus-galli [3]; 17.9% in the assay with Digitaria sanguinalis [4]; 0% with Digitaria sanguinalis [5]; 1.2% in assay [6]. For the same compound, the inhibition at 1500 g/ha was determined as 10.6% with Amaranthus retroflexus [7] and 11% in the assay with Echinochloa crus-galli [8].

In the case of `CCOC(=O)Oc1cc(-n2nnc3c(cnn3C)c2=O)c(F)cc1Cl`, the inhibition at 1500 g/ha in assay [1] amounted to 0%; with Amaranthus retroflexus [2], 7.7%; with Echinochloa crus-galli [3], 37.7%; in the assay with Digitaria sanguinalis [4] it was 0%; in the assay with Digitaria sanguinalis [5], 0%; in assay [6], 0%. The inhibition at 1500 g/ha in the assay on Amaranthus retroflexus [7] is 0%; in the assay on Echinochloa crus-galli [8], 19.8%.

Take `C#CCOc1cc(-n2nnc3c(c(C(F)(F)F)nn3C)c2=O)c(F)cc1Cl`: the inhibition at 1500 g/ha in assay [1] worked out at 21.6%; in the assay on Amaranthus retroflexus [2], 5.5%; in the assay with Echinochloa crus-galli [3], 2.4%; with Digitaria sanguinalis [4], 0%; in the assay with Digitaria sanguinalis [5], 6.7%; in assay [6], 32.7%. Further, the inhibition at 1500 g/ha came to 15.5% with Amaranthus retroflexus [7] and 0% in the assay on Echinochloa crus-galli [8].

Take `C#CCOc1cc(-n2nnc3c(c(C)nn3C)c2=O)c(F)cc1Cl`: the inhibition at 1500 g/ha in assay [1] amounted to 9.5%; in the assay with Amaranthus retroflexus [2] it was 0%; in the assay with Echinochloa crus-galli [3], 0%; with Digitaria sanguinalis [4], 0%; in the assay on Digitaria sanguinalis [5] it was 38.3%; in assay [6], 0%. For the same compound, the inhibition at 1500 g/ha in the assay with Amaranthus retroflexus [7] and in the assay with Echinochloa crus-galli [8] was 0% throughout.

For `C=CCOc1cc(-n2nnc3c(c(C)nn3C)c2=O)c(F)cc1Cl`, the inhibition at 1500 g/ha in assay [1] amounted to 7.8%; in the assay on Amaranthus retroflexus [2], 14.7%; in the assay with Echinochloa crus-galli [3], 21%; in the assay on Digitaria sanguinalis [4], 16.6%; in the assay on Digitaria sanguinalis [5] it was 0%; in assay [6], 7.5%. Further, the inhibition at 1500 g/ha in the assay with Amaranthus retroflexus [7] was 0%; in the assay on Echinochloa crus-galli [8], 17.2%.

For `C=CCN1C(=O)COc2cc(F)c(-n3nnc4c(cnn4C)c3=O)cc21`, the inhibition at 1500 g/ha in assay [1] came to 17.5%; in the assay with Amaranthus retroflexus [2], 20.3%; in the assay on Echinochloa crus-galli [3], 9.1%; in the assay on Digitaria sanguinalis [4], 27%; with Digitaria sanguinalis [5] it was 0%; in assay [6], 20.9%. The inhibition at 1500 g/ha turned out to be 30.6% with Amaranthus retroflexus [7] and 24.4% in the assay with Echinochloa crus-galli [8].

For `C#CCN1C(=O)COc2cc(F)c(-n3nnc4c(c(C(F)(F)F)nn4C)c3=O)cc21`, the inhibition at 1500 g/ha in assay [1] was determined as 0%; in the assay with Amaranthus retroflexus [2], 0%; in the assay with Echinochloa crus-galli [3], 8.2%; in the assay with Digitaria sanguinalis [4], 0%; with Digitaria sanguinalis [5], 8.3%; in assay [6], 20.8%. Besides, the figures for the inhibition at 1500 g/ha in the assay on Amaranthus retroflexus [7] and in the assay on Echinochloa crus-galli [8] were 0% and 3%, respectively.

As to `C=CCN1C(=O)COc2cc(F)c(-n3nnc4c(c(C(F)(F)F)nn4C)c3=O)cc21`, the inhibition at 1500 g/ha amounted to 0% in assay [1]; 0% in the assay with Amaranthus retroflexus [2]; 13.6% in the assay on Echinochloa crus-galli [3]; 0% with Digitaria sanguinalis [4]; 0% with Digitaria sanguinalis [5]; 12% in assay [6]. In addition, the inhibition at 1500 g/ha in the assay with Amaranthus retroflexus [7] was 1.2%; with Echinochloa crus-galli [8], 0%.

`C#CCN1C(=O)COc2cc(F)c(-n3nnc4c(c(C)nn4C)c3=O)cc21`: the inhibition at 1500 g/ha is 44.4% in assay [1]; 0% with Amaranthus retroflexus [2]; 0% in the assay on Echinochloa crus-galli [3]; 0% in the assay with Digitaria sanguinalis [4]; 57% in the assay on Digitaria sanguinalis [5]; 0% in assay [6]. The results for the inhibition at 1500 g/ha in the assay on Amaranthus retroflexus [7] and in the assay on Echinochloa crus-galli [8] were 30% and 15.8%, respectively.

For `C=CCN1C(=O)COc2cc(F)c(-n3nnc4c(c(C)nn4C)c3=O)cc21`, the inhibition at 1500 g/ha in assay [1] amounted to 34.6%; with Amaranthus retroflexus [2], 0%; in the assay on Echinochloa crus-galli [3], 0%; in the assay on Digitaria sanguinalis [4], 0%; in the assay on Digitaria sanguinalis [5], 47.7%; in assay [6], 0%. The inhibition at 1500 g/ha in the assay on Amaranthus retroflexus [7] came out at 50%; in the assay on Echinochloa crus-galli [8], 22.3%.

Take `Cn1ncc2c(=O)n(-c3cc(O)c(Cl)cc3F)nnc21`: the inhibition at 1500 g/ha was 0% in assay [1]; 25.1% in the assay with Amaranthus retroflexus [2]; 13.2% in the assay on Echinochloa crus-galli [3]; 9.2% in the assay on Digitaria sanguinalis [4]; 0% in the assay with Digitaria sanguinalis [5]; 27.9% in assay [6]. Further, the inhibition at 1500 g/ha in the assay with Amaranthus retroflexus [7] came to 23.7%; in the assay with Echinochloa crus-galli [8], 3.5%.

On to `COc1cc(-n2nnc3c(cnn3C)c2=O)c(F)cc1Cl`, for which the inhibition at 1500 g/ha in assay [1] turned out to be 0%; in the assay on Amaranthus retroflexus [2], 37.5%; in the assay on Echinochloa crus-galli [3] it was 1%; in the assay on Digitaria sanguinalis [4] it was 20.6%; in the assay on Digitaria sanguinalis [5], 0%; in assay [6], 28.3%. Further, the figures for the inhibition at 1500 g/ha in the assay with Amaranthus retroflexus [7] and in the assay on Echinochloa crus-galli [8] were 40.5% and 11.3%, respectively.
